PAFAH1B2 inh: inhibitors of human PAFAH1B2. P68402. recombinant PAFAH1B2, FP-rhodamine activity probe, fluorescence polarization. inhibition, % at 3.39 µM. 340,000 compounds, 1.2% hits;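 active = inhibition above the mean of all tested compounds plus 3 SD, cut at about 24% in these data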;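 note: 0% = enzyme with DMSO and 100% = wells lacking PAFAH1B2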
Target sequence (P68402 whole entry, looked up): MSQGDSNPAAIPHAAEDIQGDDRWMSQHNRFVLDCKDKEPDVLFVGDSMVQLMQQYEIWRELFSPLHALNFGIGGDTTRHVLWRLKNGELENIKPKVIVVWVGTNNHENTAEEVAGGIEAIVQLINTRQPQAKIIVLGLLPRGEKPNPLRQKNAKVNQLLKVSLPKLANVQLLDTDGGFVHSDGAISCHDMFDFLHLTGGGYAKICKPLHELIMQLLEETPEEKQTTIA
pPAFAH FP inh: pPAFAH (human) enzyme inhibition; Q13093; recombinant pPAFAH, FP-rhodamine probe fluorescence polarization; inhibition, % at 3.39 µM; 330,000 compounds, 1.5% hits; AID 463082;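 active = inhibition above the mean inhibition across the screen plus 3 SD, cut at about 25% in these data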;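 note: inhibitors block binding of the rhodamine activity-based probe so polarization drops; 0% = enzyme with DMSO and 100% = wells lacking pPAFAH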
PAFAH1B3 inh: blocks human PAF acetylhydrolase 1B catalytic subunit 3; Q15102; recombinant PAFAH1B3, FP-rhodamine probe, fluorescence polarization; AID 492972; inhibition, % at 3.39 µM; 340,000 compounds, 0.28% hits;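 active = inhibition above the screen-wide average of all tested compounds plus 3 SD, cut at about 25% in these data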;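 note: 0% = enzyme with DMSO only and 100% = wells lacking PAFAH1B3 protein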
Target sequence (Q15102 whole entry, looked up): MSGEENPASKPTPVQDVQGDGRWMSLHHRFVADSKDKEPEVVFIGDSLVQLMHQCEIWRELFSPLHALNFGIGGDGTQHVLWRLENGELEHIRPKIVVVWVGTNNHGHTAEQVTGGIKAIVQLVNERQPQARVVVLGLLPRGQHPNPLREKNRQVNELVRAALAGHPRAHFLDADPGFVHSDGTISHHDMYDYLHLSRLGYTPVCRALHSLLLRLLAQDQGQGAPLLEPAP
HTRA1 inhibitor: inhibitors of human serine peptidase HTRA1. Q92743. recombinant HTRA1, FP-rhodamine activity-based probe, fluorescence polarization. inhibition, % at 5.96 µM. 340,000 compounds, 0.5% hits. AID 504803; in the data active = inhibition above about 36%;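 note: 0% = enzyme with DMSO and 100% = wells lacking enzyme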
PAFAH2 inh: inhibitors of human PAFAH2. 340,000 compounds, 0.99% hits. Q99487. inhibition, % at 3.39 µM. recombinant PAFAH2, FP-rhodamine activity probe, fluorescence polarization;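 active = inhibition above the mean over all tested compounds plus 3 SD, cut at about 30% in these data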;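 note: inhibitors block probe labeling of enzyme so polarization drops; 0% = enzyme with DMSO and 100% = wells lacking PAFAH2 protein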
ABHD4 inh: ABHD4 (mouse) inhibition, primary FP screen; purified mABHD4, FP-Rh probe fluorescence polarization; inhibition, % at 8.92 µM; 370,000 compounds, 0.54% hits; AID 720543;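 active = inhibition exceeding the mean over every tested compound plus 3 SD, cut at about 30% in these data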;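 note: 0% = plate median of compound wells and 100% = S159A mutant with DMSO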
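system = mouse ABHD4 enzyme, wild type | medium = HEPES pH 7.0, NaCl, Pluronic buffer | also added = FP-Rh probe | incubation = Enzyme–compound pre-incubation 45 min, then probe 60 min, both 25 °C | technique = fluorescence polarization, excitation 525 nm, emission 598 nm, BODIPY TMR filters | controls = S159A mutant high control, sample median low control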
PAFAH2 FP conf: confirmation of human PAFAH2 inhibitors | shares compounds with PAFAH2 inh | recombinant PAFAH2, FP-rhodamine activity probe, fluorescence polarization | inhibition, % at 3.39 µM | 2,300 compounds, 65% hits | AID 493030;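 active = mean inhibition over three repeats above a set limit taken from the earlier primary screen, cut at about 30% in these data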;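 note: inhibitor blocks binding of rhodamine activity probe so polarization falls; 0% = enzyme with DMSO and 100% = wells lacking PAFAH2 protein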
* = called active by the depositor; nt = no result shown. Sampled rows, rich in hits. Any-hit rate of the full collection: about 2.8%.

SMILES	PAFAH1B2 inh	pPAFAH FP inh	PAFAH1B3 inh	HTRA1 inhibitor	PAFAH2 inh	ABHD4 inh	PAFAH2 FP conf
O=c1cc(-c2ccccc2)nc(SCc2ccccc2)[nH]1	2.9	-0.3	4.1	-4.6	10.5	1.1	nt
COc1ccccc1N(C(=O)CCl)c1cn(C(C)=O)c2ccccc12	5.3	-3.0	0.0	-8.0	-4.3	2.3	nt
COC(=O)[C@]12C=CCN1[C@H](c1ccc(C(F)(F)F)cc1)c1c(c3ccccc3n1S(=O)(=O)c1ccc(C)cc1)C2	nt	nt	nt	nt	nt	-17.2	nt
CCN(CC)C(=O)CSc1nc2c(sc(=S)n2-c2ccccc2OC)c(=O)n1-c1ccccc1	1.1	8.2	-1.9	-3.5	38.2*	0.8	9.3
C[C@H]1COC(=O)[C@@H](Cc2ccc(F)cc2)C/C=C\C[C@@H](CC(=O)NCCO)C(=O)N1	1.5	1.9	-5.7	7.0	7.2	7.3	nt
Cc1ccc[n+](C2=C([O-])c3ccccc3C(=O)C2=O)c1	nt	nt	nt	nt	nt	-14.7	nt
O=C(OCCC12CC3CC(CC(C3)C1)C2)c1ccc(NCc2cc(O)ccc2O)cc1	4.9	nt	4.8	-2.4	75.3*	15.1	66.2*
C[C@H]1CN([C@@H](C)CO)S(=O)(=O)c2ccc(Br)cc2O[C@@H]1CN(C)Cc1ccccc1	nt	nt	nt	-31.2	nt	-4.4	nt
Cc1cccc(NC(=O)COC(=O)c2cc(C)oc2C)c1	-1.4	-2.0	0.8	-12.9	74.7*	-1.7	78.8*
O=C(COC(=O)c1ccccc1)Nc1cccc(S(=O)(=O)N2CCCCC2)c1	1.6	nt	4.3	-11.1	39.8*	-6.7	23.3
CCS(=O)c1ccccc1C(=O)OCC(=O)Nc1ccc2ccccc2c1 (stereo unspecified)	-0.3	7.9	11.4	-9.0	69.6*	-4.9	66.6*
CCOc1ccccc1N1CC(C(=O)Nc2ccccc2N2CCOCC2)CC1=O (stereo unspecified)	2.1	-2.7	4.5	-3.7	-11.1	-8.6	nt
Cc1ccc(C(=O)Oc2ccc(Br)cc2C(=S)N2CCOCC2)cc1	4.1	10.4	4.1	-6.3	32.4*	-5.6	32.9*
O=C1c2ccccc2-c2ccc(C(=O)N3CCOCC3)cc21	-1.5	7.4	-0.4	-2.0	8.4	4.0	nt
O=[N+]([O-])c1ccc(O)c(/C=N/Nc2ccccc2Cl)c1	3.4	16.2	10.9	1.9	74.3*	-2.5	62.2*
Cc1cccc(NC(=S)NNC(=O)c2cccc([N+](=O)[O-])c2)c1	11.1	4.2	1.6	2.0	2.8	6.9	nt
O=C(COC(=O)c1ccccc1)Nc1cc(S(=O)(=O)N2CCCCCC2)ccc1Cl	2.8	7.5	8.1	0.3	30.2*	-3.7	16.2
Cn1cc(C=C2C(=O)OC3(CCCCC3)OC2=O)c2ccccc21	15.7	5.9	6.6	5.2	46.0*	0.7	45.6*
Cc1cc(C(=O)OCC(=O)Nc2cccc(S(=O)(=O)N3CCOCC3)c2)c(C)o1	-3.5	6.6	2.2	3.5	35.7*	-7.3	27.2
CCSC1=C(C#N)C(c2ccc(C)o2)CC(=O)N1 (stereo unspecified)	5.7	2.0	6.7	0.9	7.7	-6.5	nt
Cc1ccccc1COC(=O)c1cc([N+](=O)[O-])ccc1N1CCOCC1	3.8	3.7	-3.8	-16.7	-13.6	-7.8	nt
CCC1=NN2C(=N)/C(=C\c3ccc(SCc4ccco4)o3)C(=O)N=C2S1	-13.1	-8.6	-66.2	-95.3	-18.6	-105.1	nt
CCc1nnn2c1Cn1c3ccccc3c(=O)n1[C@@H](C(C)C)C2	nt	nt	nt	nt	nt	0.6	nt
CN(CCO)C1CN(Cc2cn(Cc3ccccc3C(F)(F)F)nn2)S(=O)(=O)C1 (stereo unspecified)	nt	nt	nt	nt	nt	-7.2	nt
CC(=O)c1c(C)[nH]c(C(=O)OCC(=O)Nc2ccc(Cl)cc2[N+](=O)[O-])c1C	5.7	4.4	-0.6	-2.9	48.3*	-3.1	32.3*
COc1cc(NC(=O)Cc2cccc3ccccc23)c(C(=O)O)cc1OC	7.1	8.1	15.6	0.7	60.2*	4.5	40.2*
COc1ccccc1NS(=O)(=O)c1ccc(O)c(C(=O)OCC(=O)N2CCc3ccccc32)c1	9.6	19.6	1.0	-4.4	44.8*	3.8	28.1
Cc1ccc(C(=O)OCC(=O)NC(C)C)cc1S(=O)(=O)N1CCOCC1	0.7	11.4	0.6	-0.3	32.4*	3.3	23.3
